Screening data as filed in PubChem BioAssay.
KCC2 mod – KCC2 cotransporter modulators, thallium flux, primary screen, cell-based, HEK293 KCC2, FluoZin-2 fluorescence, MLSMR; Solute carrier family 12 member 5 (Homo sapiens), Q9H2X9; 2.2% of 190,000 active; KCC2 cells, thallium flux FluoZin-2 fluorescence; AID 1456, 2008; B-score of Tl+ flux slope (higher = more flux/activation; lower = inhibition) at 10 µM;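 active = thallium flux slope and its plate-corrected score both differing from the plate sample mean at a set confidence after two filtering rounds, in either direction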;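 also: slope of fluorescence scaled to starting intensity during 10 to 20 s after thallium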
ROMK primary – ROMK potassium channel modulators, primary screen, cell-based, thallium flux, MLSMR library | AID 1918, 2009 | Tet-inducible ROMK, thallium flux fluorescence; actives lie on both sides | ATP-sensitive inward rectifier potassium channel 1 (Homo sapiens), P48048 | 2% of 130,000 active | B-score at 10 µM;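 active = signal ratio slope over the read window, or its plate-corrected B-score, at least 3 SD from the plate mean, either direction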;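 also: B-score of the F/F0 ratio slope over 7 to 12 s after thallium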
Target sequence (P48048 whole entry, looked up): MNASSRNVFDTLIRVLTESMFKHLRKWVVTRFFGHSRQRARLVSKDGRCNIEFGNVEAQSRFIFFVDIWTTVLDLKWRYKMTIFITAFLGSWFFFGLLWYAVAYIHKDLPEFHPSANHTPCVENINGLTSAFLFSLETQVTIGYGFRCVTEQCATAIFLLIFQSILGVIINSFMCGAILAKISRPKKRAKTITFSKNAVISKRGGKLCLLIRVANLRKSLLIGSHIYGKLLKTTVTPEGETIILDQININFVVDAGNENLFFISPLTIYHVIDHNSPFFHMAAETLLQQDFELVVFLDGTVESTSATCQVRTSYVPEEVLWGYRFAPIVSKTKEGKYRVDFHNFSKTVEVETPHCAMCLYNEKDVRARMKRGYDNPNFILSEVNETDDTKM
Diaphorase inh – diaphorase inhibitors and chemical oxidizers, primary screen, counter-screen for diaphorase-coupled primary assays, biochemical, uHTS, resorufin fluorescence. AID 1217, 2008. 0.69% of 190,000 active. diaphorase resazurin-to-resorufin fluorescence, NADH, 16 min; bacterial (C. kluyveri) enzyme, not human. inhibition, % at 20 µM;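 active = primary screen inhibition at 20 µM above a set limit, cut at about 50% in these data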;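 also: plate controls were DMSO with full reaction for no effect and wells lacking NADH for full effect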
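Detection: fluorescence of resorufin formed from resazurin, Ex 544/Em 590 nm; test system: Clostridium kluyveri diaphorase enzyme; amount: 0.14 U/mL diaphorase, enzyme working solution; times: 16-min room-temperature incubation before reading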
WT yeast gro inh – growth inhibition of WT strain, primary screen, mitochondrial fusion inhibitor project, WT and mutant strains, chemical genetic. 2.1% of 190,000 active. AID 1362, 2008. inhibition, % at 10 µM. mitochondrial fusion phenotypic screen; in the data active = inhibition above about 58%; tested in S. cerevisiae
Diaphorase act – compounds boosting diaphorase resazurin reduction – biochemical, uHTS, resorufin fluorescence, counter-screen for diaphorase-coupled primary assays, primary screen | Diaphorase/resazurin coupled assay, 16 min; active compounds read high; 1 = vehicle wells, 0 = NADH-free wells | activation factor at 20 µM | 0.005% of 190,000 active | AID 1229, 2008;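 active = diaphorase activity raised at least twofold by the compound at 20 µM; inactive = activation factor below 2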
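Material: purified diaphorase enzyme from Clostridium kluyveri / Medium: HEPES pH 7.4 buffer with MgCl2 and Tween 20 / Schedule: enzyme reaction of 16 min at room temperature / Measured by: resorufin fluorescence, excitation 544 nm, emission 590 nm / Evaluation: rise in resorufin formation, marking diaphorase activation or chemical reduction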
Lmaj promast – Leishmania major promastigote growth inhibition, primary screen. inhibition, % at 10 µM. 9% of 200,000 active. Leishmania major promastigotes, resazurin fluorescence viability. AID 1063, 2008; in the data active = inhibition above about 50%;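 also: promastigotes grown with compound for 44 hours at 28 °C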
KCC2 secondary – KCC2 modulators in sodium-free buffer, confirmation, cell-based, HEK293 KCC2, thallium flux, secondary assay. FluoZin2 fluorescence; active compounds read high. 15% of 3,700 active. normalised thallium flux (F/F0 slope) at 10 µM. shares compounds with KCC2 mod;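 active = thallium flux slope above the same plate's solvent-only control mean plus 3 SD; inconclusive = the two replicate wells disagree; inactive = no significant difference from solvent-only control wells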
KCC2 bumet counter – thallium flux persisting under bumetanide in KCC2 cells, confirmation, counter-screen for KCC2 modulator project, cell-based, HEK293 KCC2, FluoZin2, secondary assay 3 | shares compounds with KCC2 mod | HEK293-KCC2 + bumetanide/ouabain; active compounds read high | normalized thallium flux at 10 µM | 49% of 3,700 active;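 active = thallium entry rate above the same plate's blocked-transporter control wells by more than 3 SD; inconclusive = the two repeat wells disagree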;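 also: raw slope of fluorescence over initial fluorescence between 10 and 20 s after thallium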
KCC2 secondary2 – KCC2 modulators without ouabain present, confirmation, cell-based, HEK293 KCC2, thallium flux, FluoZin2, secondary assay 2 | shares compounds with KCC2 mod | thallium flux FluoZin2 fluorescence; actives lie on both sides; F/F0 rise rate, 10–20 s post-thallium | normalized thallium flux at 10 µM | 23% of 3,700 active | AID 1715, 2009;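 active = thallium flux slope more than 3 SD above or below the plate's solvent-only control mean, mostly below; inconclusive = the two repeat wells disagreed; inactive = no significant shift from solvent-only controls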;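 also: raw slope with 0.1% DMSO as baseline and bumetanide as block control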
HEK293 Tl flux – thallium flux modulation in parental HEK cells, confirmation, counter-screen for KCC2 modulator project, cell-based, counterscreen 1; shares compounds with KCC2 mod; HEK293 parental cells, thallium flux FluoZin2, ouabain; baseline-ratio fluorescence slope, 10–20 s after thallium; thallium flux rate (normalised fluorescence) at 10 µM; 46% of 3,700 active; AID 1716, 2009;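 active = thallium flux rate significantly above the same plate's solvent-only control wells, beyond their mean plus 3 SD; inconclusive = the two replicate wells gave conflicting results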
KCC2 ouabain – KCC2 inhibitors and activators, ouabain retest, confirmation, HEK-KCC2 cells. shares compounds with KCC2 mod. HEK293-KCC2, thallium flux FluoZin2 fluorescence; bidirectional: low = inhibitor, high = activator. raw Tl+ flux slope (below DMSO = inhibition, above = activation) at 10 µM. 48% of 3,700 active. AID 1717, 2009;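 active = thallium flux slope beyond 3 SD from same-plate DMSO control mean in most replicates, usually higher, sometimes lower; inconclusive = repeat tests gave conflicting results; inactive = no significant difference from controls in most replicates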;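 also: slope of initial-normalized fluorescence between seconds 10 and 20 after thallium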
HEK293 Tl flux2 – native HEK Tl+ uptake effects, second counter-screen – HEK cells, counterscreen 2, counter-screen for KCC2 modulator project, confirmation; shares compounds with KCC2 mod; AID 1718, 2009; HEK293 parental, thallium flux FluoZin-2 fluorescence slope; thallium flux slope at 10 µM; 33% of 3,700 active;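 active = thallium flux slope above the same plate's solvent-control mean plus 3 SD in both duplicate wells; inconclusive = duplicate wells that disagreed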;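 also: run without ouabain in cells lacking the KCC2 cotransporter; slope of fluorescence scaled to its starting value between 10 and 20 s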
An asterisk follows results filed as active; u = inconclusive; x = not tested or not shown; ! = a repeat was not active. In the library only some 12% were active in any assay of this set; here they are far more common.

SMILES	KCC2 mod	ROMK primary	Diaphorase inh	WT yeast gro inh	Diaphorase act	Lmaj promast	KCC2 secondary	KCC2 bumet counter	KCC2 secondary2	HEK293 Tl flux	KCC2 ouabain	HEK293 Tl flux2
COc1ccc(/C(N)=N/OC(=O)CCCN2C(=O)c3ccccc3C2=O)cc1OC	0.96	0.79	14	2	0.9	-7	x	x	x	x	x	x
CCN1C(c2ccc(F)cc2)=CS/C1=C(\C#N)c1nnc2n1-c1ccccc1SC2	-5.1*	x	28	1	0.7	72*	0.0084	0.0048	0.034	0.0078	0.015*	0.012
Cc1ccc(NC(=O)c2ccccc2-c2ccc(C(F)(F)F)cc2)cc1S(=O)(=O)N1CCOCC1	3.8*	x	22	18	0.8	93*	0.0055	0.0052	0.027	0.0074	0.018	0.011
COc1ccc(N(C(C)C(=O)N2CCC(Cc3ccccc3)CC2)S(C)(=O)=O)cc1 (stereo not given)	-3.6*	-1.2	20	9	0.8	6	u	0.0057	0.035	0.0043	0.015*	0.012
CCOc1ccc(C(C(=O)NC2CCCC2)N(CCCO)C(=O)c2ccc(-c3ccccc3)[nH]2)cc1 (stereo not given)	-5.7*	-0.63	17	8	0.8	5	0.0087	0.0053	u	0.0038	0.017*	0.011
COc1ccc(CN2C(=O)c3ccccc3C(/C=N\OCc3ccc(C)cc3)C2=O)cc1 (stereo not given)	x	x	2	-12	1	37	x	x	x	x	x	x
O=C(O)CC/C(=C\c1ccccc1[N+](=O)[O-])c1nc2ccccc2s1	-4.1*	-1.3	17	-9	0.8	-1	0.0092	0.0072	u	0.0065	0.012*	0.01
Cc1ccccc1NCC(=O)N/N=C/c1ccc([N+](=O)[O-])cc1	-5.8*	-1.3	-3	7	1	1	0.0075	0.0049	u	0.008	0.018	0.0099
CCNC(=O)CON=C1c2ccccc2-c2ccccc21	x	0.99	16	0	0.8	0	x	x	x	x	x	x
Cc1ccc(S(=O)(=O)N2CCCCC2)cc1NS(=O)(=O)c1cccc(C(=O)O)c1	0.14	x	10	-4	0.9	-5	x	x	x	x	x	x
S=c1[nH]c2cc3ccccc3cc2[nH]1	3.3*!	0.077	x	x	x	x	0.017	0.0076*	u	0.0091*	0.016	u
Cc1cc(C)cc(OCC(=O)NNC(=O)c2cc3ccccc3o2)c1	31*	1.1	11	4	0.9	-3	0.019*	0.1*	0.033	0.034*	0.059*	0.015*
Cc1cccc(C)c1NC(=O)C(c1ccc(Cl)cc1Cl)N1CCCCC1 (stereo not given)	-0.92	x	7	22	0.9	26	x	x	x	x	x	x
O=C(O)c1sccc1SCc1ccc(Cl)cc1Cl	x	x	12	-9	0.9	-3	0.015	0.0048	0.022*	0.0055*	0.011*	0.0082
Cc1[nH]c(=S)sc1Cc1ccc(F)cc1	40*	0.32	29	28	0.7	-9	0.0056	0.12*	0.084*	0.089*	0.1*	0.067*
Cc1cc(C(=O)NC2Cc3ccccc3C2)c(C)o1	-0.16	x	x	x	x	x	x	x	x	x	x	x
CCOc1ccc(NC(=O)NCc2cccnc2)cc1	0.46	-0.51	16	-1	0.8	4	x	x	x	x	x	x
COc1ccc(CNC(=O)c2ccc(C(C)C)cc2)cc1	-0.58	x	7	2	0.9	-6	x	x	x	x	x	x
Cc1nn(-c2cc(N3CCCC3)ccc2[N+](=O)[O-])c(=O)c2ccccc12	-1.5	0.92	5	-13	0.9	-1	x	x	x	x	x	x
O=C(c1ccc2c(c1)OCO2)N1CCC(Cc2ccccc2)CC1	-3.2	x	x	x	x	x	x	x	x	x	x	x
N/C(Cn1cncn1)=N\OC(=O)c1ccc(Cl)cc1Cl	-0.64	-0.13	-3	-14	1	-7	x	x	x	x	x	x
Cc1ccc(OCC(=O)NC2CC(C)(C)NC(C)(C)C2)cc1C	-0.57	-0.31	22	2	0.8	13	x	x	x	x	x	x
C(=N\Nc1nc2ccccc2[nH]1)/c1ccc2ncccc2c1	-0.56	0.34	x	x	x	x	x	x	x	x	x	x
CC1(OC(=O)CCc2ccccc2)C(=O)C=C2C=C(c3ccc(C#N)cc3)N(C3CCCC3)C=C2C1=O (stereo not given)	0.0097	x	x	x	x	x	x	x	x	x	x	x
CCC(=O)Oc1ccc(C(CC)C(CC)c2ccc(OC(=O)CC)cc2)cc1 (stereo not given)	11*	x	13	-7	0.9	0	0.007	0.0049	0.029	0.008	0.02	0.011
CCOc1cc2[nH]c(=S)n(CCN3CCCCC3CC)c(=O)c2cc1OCC (stereo not given)	0.68	0.018	3	0	1	32	x	x	x	x	x	x
N#CC1=C(N)NC(SCc2ccccc2)=C(C#N)C12CCCCC2	-3.2*	x	2	13	1	99*	0.0057	0.0046	u	0.0072	0.017	0.011
CN(Cc1ccccc1)C(=O)c1nc2ccccn2c1CNCCOc1cccnc1	0.22	0.92	15	-23	0.8	-4	x	x	x	x	x	x
Cc1ccc(CN(c2ccc(C(=O)Nc3ccc4c(c3)OCO4)cc2)S(C)(=O)=O)cc1	4.7*	-0.31	5	-1	1	-8	0.0076	u	0.028	0.008	0.019	0.012
